ChEMBL document CHEMBL1135165, “Pyrrolidine-5,5-trans-lactams as novel mechanism-based inhibitors of human cytomegalovirus protease. Part 3: potency and plasma stability” (Bioorg Med Chem Lett, 2002)

Assays:
[1] = molecular target: T1, Capsid scaffolding protein (Human cytomegalovirus (strain AD169) (HHV-5) (Human herpesvirus 5), UniProt P16753); experiment: Tested in vitro for inhibitory activity against Protease; set-up: species or system Human betaherpesvirus 5
T1 sequence (P16753 whole entry): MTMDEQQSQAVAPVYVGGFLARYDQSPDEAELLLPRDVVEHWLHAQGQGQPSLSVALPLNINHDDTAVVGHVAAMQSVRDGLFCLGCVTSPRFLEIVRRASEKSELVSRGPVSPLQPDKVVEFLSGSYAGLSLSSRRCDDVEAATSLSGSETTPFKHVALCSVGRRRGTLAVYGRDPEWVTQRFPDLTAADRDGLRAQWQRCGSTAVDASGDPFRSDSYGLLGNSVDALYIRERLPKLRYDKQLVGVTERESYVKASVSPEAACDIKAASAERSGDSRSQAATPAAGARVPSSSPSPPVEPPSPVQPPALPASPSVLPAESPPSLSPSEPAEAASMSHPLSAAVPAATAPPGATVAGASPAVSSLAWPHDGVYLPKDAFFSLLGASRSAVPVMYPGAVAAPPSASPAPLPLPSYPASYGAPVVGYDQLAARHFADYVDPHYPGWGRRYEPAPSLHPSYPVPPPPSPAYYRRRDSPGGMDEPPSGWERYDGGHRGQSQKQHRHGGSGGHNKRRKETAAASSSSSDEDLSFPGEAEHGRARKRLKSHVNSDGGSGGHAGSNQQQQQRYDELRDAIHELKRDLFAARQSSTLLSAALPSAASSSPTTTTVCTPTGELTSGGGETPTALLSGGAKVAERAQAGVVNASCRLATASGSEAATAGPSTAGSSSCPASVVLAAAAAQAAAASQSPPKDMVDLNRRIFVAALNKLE
Summary of the method: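 Human cytomegalovirus protease inhibition was measured in a p-nitroanilide (pNA) chromogenic substrate assay. Values are reported as IC50 in μM, with Ki also given for some compounds.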

[2] = Half life in human plasma was reported; type: ADME, cell-free

Row | SMILES | IC50 [1] | half-life [2]
1 | COC(=O)N1C(=O)[C@@H](C)[C@@H]2[C@@H]1CCN2C(=O)OCc1ccccc1 | 148 µM | 0.833 h
2 | CC1CC1C(=O)N1C(=O)[C@@H](C)[C@@H]2[C@@H]1CCN2C(=O)[C@@H]1CCCN1S(=O)(=O)c1cccc2c(N(C)C)cccc12 (stereo partly drawn) | 1.4 µM | 2.5 h
3 | C[C@@H]1[C@H](C)[C@@H]1C(=O)N1C(=O)[C@@H](C)[C@@H]2[C@@H]1CCN2C(=O)[C@@H]1CCCN1S(=O)(=O)c1cccc2c(N(C)C)cccc12 | 5.1 µM | 20 h
4 | C[C@@H]1C(=O)N(C(=O)C2C(C)(C)C2(C)C)[C@H]2CCN(C(=O)OCc3ccccc3)[C@H]12 | > 500 µM | 33 h
5 | C[C@@H]1[C@H](C)[C@@H]1C(=O)N1C(=O)[C@@H](C)[C@@H]2[C@@H]1CCN2C(=O)OCc1ccccc1 | 72 µM | 9.8 h
6 | C[C@@H]1C(=O)N(C(=O)C(C)(C)C)[C@H]2CCN(C(=O)OCc3ccccc3)[C@H]12 | > 500 µM | 3.7 h
7 | C[C@@H]1C(=O)N(C(=O)NCc2ccccc2)[C@H]2CCN(C(=O)[C@@H]3CCCN3S(=O)(=O)c3cccc4c(N(C)C)cccc34)[C@H]12 | 6.6 µM | > 33 h
8 | C[C@@H]1C(=O)N(c2nccs2)[C@H]2CCN(C(=O)OCc3ccccc3)[C@H]12 | ~500 µM | 44 h
9 | CC1CC1C(=O)N1C(=O)[C@@H](C)[C@@H]2[C@@H]1CCN2C(=O)OCc1ccccc1 (stereo partly drawn) | 16 µM | 2.6 h
10 | COP(=O)(OC)N1C(=O)[C@@H](C)[C@@H]2[C@@H]1CCN2C(=O)OCc1ccccc1 | > 500 µM | > 24 h
11 | C[C@@H]1C(=O)N(C(=O)C2C(C)(C)C2(C)C)[C@H]2CCN(C(=O)[C@@H]3CCCN3S(=O)(=O)c3cccc4c(N(C)C)cccc34)[C@H]12 | > 100 µM | > 24 h
12 | CNC(=O)N1C(=O)[C@@H](C)[C@@H]2[C@@H]1CCN2C(=O)OCc1ccccc1 | > 500 µM | > 24 h
13 | C[C@@H]1C(=O)N(c2ccc([N+](=O)[O-])cc2)[C@H]2CCN(C(=O)OCc3ccccc3)[C@H]12 | ~500 µM | 40 h
14 | CNC(=O)N1C(=O)[C@@H](C)[C@@H]2[C@@H]1CCN2C(=O)[C@@H]1CCCN1S(=O)(=O)c1cccc2c(N(C)C)cccc12 | 22 µM | 12 h
15 | C[C@@H]1C(=O)N(c2ccc([N+](=O)[O-])cc2[N+](=O)[O-])[C@H]2CCN(C(=O)OCc3ccccc3)[C@H]12 | ~500 µM | > 24 h
16 | C[C@@H]1C(=O)N(C(=O)C2CC2)[C@H]2CCN(C(=O)OCc3ccccc3)[C@H]12 | 9 µM | 1.4 h
17 | C[C@@H]1C(=O)N(c2ccc([N+](=O)[O-])cc2)[C@H]2CCN(C(=O)[C@@H]3CCCN3S(=O)(=O)c3cccc4c(N(C)C)cccc34)[C@H]12 | 41 µM | 
18 | C[C@@H]1C(=O)N(S(C)(=O)=O)[C@H]2CCN(C(=O)OCc3ccccc3)[C@H]12 | ~500 µM | < 0.0833 h
19 | C[C@@H]1C(=O)N(C(=O)NCc2ccccc2)[C@H]2CCN(C(=O)OCc3ccccc3)[C@H]12 | 250 µM | 12 h
20 | CC(=O)N1C(=O)[C@@H](C)[C@@H]2[C@@H]1CCN2C(=O)OCc1ccccc1 |  | 0.9 h
21 | CC(=O)N1C(=O)C(C)(C)[C@@H]2[C@@H]1CCN2C(=O)OCc1ccccc1 | > 500 µM | 6.5 h
22 | C[C@@H]1C(=O)N(c2nccs2)[C@H]2CCN(C(=O)[C@@H]3CCCN3S(=O)(=O)c3cccc4c(N(C)C)cccc34)[C@H]12 | 2.1 µM | > 50 h
23 | C[C@@H]1C(=O)N(C(=O)C2CC2)[C@H]2CCN(C(=O)[C@@H]3CCCN3S(=O)(=O)c3cccc4c(N(C)C)cccc34)[C@H]12 |  | 5 h
